Test results published in paper PMC11589030 (Discover Oncology, 2024).
Entries after “also recorded” stand apart in the source; their conditions may differ. Where two headings read alike, the source gives them in different places. Values belong to the compound of their own block, whether it stands above or below them.

Tests used:
[1] = Drug metabolism rate assay; format: in vitro ADME; settings: human, MHCC97-H cells
E-Cadherin = assay: AmpliSeq expression in MHCC97-H cells: E-Cadherin; format: cell-based; settings: Fig. 5B
Procedure, shortened: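 MHCC97-H cells in DMEM with 10% FBS were treated with pralatrexate (2, 1, 0.5), fatostatin (1, 0.1) or BAY-876 (1, 0.1 μmol/L). RNA (10 ng) was reverse transcribed and amplified with custom AmpliSeq RNA panels. Expression was normalised to β-actin. Three replicate wells per sample; three biological replicates.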

miRNA-34a = assay: AmpliSeq miRNA-34a expression in MHCC97-H cells; format: cell-based; settings: MHCC97-H cells with direct expression of NICD, Fig. 7
Procedure, shortened: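 MHCC97-H cells were transduced with NICD lentivirus and cultured in DMEM with 10% FBS. RNA (10 ng) was reverse transcribed and cDNA amplified with custom AmpliSeq RNA panels to quantify miRNA-34a, normalised to β-actin. Three replicate wells per sample; three biological replicates.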

HCC cells = assay: Biochemical examination of metabolic features; format: cell-based; settings: compared to BAY-876 or fatostatin, Fig. 6
MHCC97-H cells [2] = assay: In vivo tumor model, MHCC97-H subcutaneous tumours; set-up: species or system nude mice
NICD = assay: AmpliSeq expression in MHCC97-H cells: NICD; format: cell-based; settings: MHCC97-H cells with direct expression of NICD, Fig. 7
Notch 1 protein and NICD = assay: Sub-cellular fraction assay with western blot; format: cell-based; settings: MHCC97-H, 2 μmol/L, 30 min, 1 h, 2 h
Procedure, shortened: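 After treatment, cells were sonicated. Nuclei were pelleted at 800 rpm, 4 °C, ~3 min, and the cytoplasmic fraction at 12,000 rpm, 4 °C, ~10 min. Fractions were boiled ~15 min in SDS-PAGE buffer and blotted onto PVDF. One C-terminal Notch1 antibody detected full-length Notch1 (>220 kDa) and NICD (~110 kDa). β-actin and Lamin A served as cytoplasmic and nuclear markers; detection was by chemiluminescence.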

miRNA-34a/Notch pathway = assay: BSP-NGS, AmpliSeq and western blot of subcutaneous tumour tissues; format: in vivo, nude mice
Procedure, shortened: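 Female BALB/c nude mice (5-week-old, SPF) bore subcutaneous MHCC97-H tumours, one per animal, 10 per group. Pralatrexate 5 mg/kg was given by oral gavage every other day for about 15 doses. All excised tumours underwent BSP-NGS (miRNA-34a promoter methylation) and AmpliSeq (miRNA-34a expression). Tumours 2, 4 and 8 were lysed in RIPA/SDS buffer for western blot of NICD against GAPDH.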

[3] = system: miRNA-34a promoter region; assay: BSP-NGS methylation of miRNA-34a promoter in MHCC97-H cells; format: cell-based; settings: MHCC97-H cells with direct expression of NICD, Fig. 7
Procedure, shortened: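 Genomic DNA from NICD-lentivirus-transduced MHCC97-H cells was isolated with a kit and used for bisulfite sequencing PCR plus next-generation sequencing. The region analysed was the miRNA-34a promoter segment chr1: 9152409–9152574, which holds seven CpG sites. Methylation rates were calculated by the Ma et al. (2020) procedure.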

HepG2 2.2.15 cells = assay: MTT assay, HepG2 2.2.15 cells; format: cell-based; settings: Homo sapiens
Procedure, shortened: (§1)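 HCC cells were transfected with control siRNA or siRNA against DHFR. Test compound was dissolved in DMSO, diluted in DMEM and applied at a concentration series. Viability was read by MTT and OD 490 nm. Inhibition = (OD control − OD treated)/OD control × 100%. IC50 was taken from dose–effect curves.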

HepG2 cells = assay: MTT assay, HepG2 cells; format: cell-based; settings: Homo sapiens
Procedure, shortened: as §1

LMC-3 cells = assay: MTT assay, LMC-3 cells; format: cell-based
Procedure, shortened: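 LMC-3 cells in DMEM with 10% FBS were transfected with control siRNA or siDHFR. They were then exposed to graded sorafenib concentrations and assayed by MTT. Inhibition = (OD490 control − OD490 treated)/OD490 control × 100%. IC50 was fitted from dose–effect curves in GraphPad Prism.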

MHCC97-H cells [4] = assay: MTT assay, MHCC97-H cells; format: cell-based; settings: Homo sapiens, MHCC97H
Procedure, shortened: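 MHCC97-H cells in DMEM with 10% FBS were pretreated 6–8 h with solvent control or pralatrexate (0.5, 1, 2 μmol/L). Molecular targeted drugs were then added as a seven-point series from 10 to 0.01 for about 48 h, with drugs dissolved in DMSO and diluted in DMEM. Viability was read by MTT at OD 490 nm. Inhibition % was computed against control and IC50 fitted in GraphPad Prism.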

half-life at 0.3 μmol/L [1]: 13.2 h
SMILES: COc1cccc2c1C(=O)c1c(O)c3c(c(O)c1C2=O)C[C@@](O)(C(=O)CO)C[C@@H]3O[C@H]1C[C@H](N)[C@H](O)[C@H](C)O1 [Adriamycin, adriamycin]

SMILES: C#CCC(Cc1cnc2nc(N)nc(N)c2n1)c1ccc(C(=O)N[C@@H](CCC(=O)O)C(=O)O)cc1 (stereo partly drawn) [Pralatrexate, pralatrexate]
E-Cadherin expression (E-Cadherin): upregulated the expression of E-cadherin; also recorded: enhanced the expression of E-Cadherin | miRNA-34a expression (miRNA-34a): upregulate miRNA-34a expression | Warburg effect of HCC cells (HCC cells): did not inhibit the Warburg effect | effect of combination on antitumour activity of sorafenib (MHCC97-H cells [2]; 5 mg/kg Pralatrexate + 0.2 mg/kg sorafenib, oral): significantly increase the antitumour activity of sorafenib | antitumour activity / cytotoxicity, subcutaneous tumours (MHCC97-H cells [2]; Pralatrexate 5 mg/kg oral gavage, alone): did not have significant cytotoxicity and weak | anti-tumour activity, subcutaneous tumours (MHCC97-H cells [2]; Pralatrexate higher doses (e.g. 20 mg/kg) oral gavage): significant anti-tumour activity | expression levels of NICD and Notch downstream factors (NICD): no longer able to affect the expression levels of NICD and Notch downstream factors | Notch 1 protein expression (cytoplasm) (Notch 1 protein and NICD): did not affect the protein expression of Notch 1 | distribution of NICD in the nucleus (Notch 1 protein and NICD): did not affect the distribution of NICD in the nucleus | expression of NICD and Survivin in tumour tissue (miRNA-34a/Notch pathway; NICD expression restored in MHCC97-H cells, Pralatrexate 5 mg/kg): no longer able to inhibit the expression of NICD and Survivin | expression of factors related to the Notch pathway in tumour tissue (miRNA-34a/Notch pathway; Pralatrexate 5 mg/kg oral): down-regulate the expression of factors related to the Notch pathway | expression of miRNA-34a in tumour tissue (miRNA-34a/Notch pathway; Pralatrexate 5 mg/kg oral): up-regulate the expression of miRNA-34a | methylation of the promoter region of miRNA-34a in tumour tissue (miRNA-34a/Notch pathway; Pralatrexate 5 mg/kg oral): inhibit the methylation of the promoter region of miRNA-34a | methylation rates of miRNA-34a promoter region [3]: decrease the methylation rates

SMILES: CCCc1cc(-c2nc(-c3ccc(C)cc3)cs2)ccn1 [Fatostatin, fatostatin]
E-Cadherin expression (E-Cadherin): enhanced the expression of E-Cadherin

SMILES: Cc1c(NC(=O)c2cc(C(N)=O)nc3cc(F)ccc23)c(C(F)(F)F)nn1Cc1ccc(C#N)cc1 [BAY-876]
E-Cadherin expression (E-Cadherin): enhanced the expression of E-Cadherin

half-life at 1 μmol/L [1]: 18.8 h | IC50 (HepG2 2.2.15 cells; HepG2 2.2.15, read-out: IC50 values of sorafenib on HCC cells, HepG2 2.2.15 cells, control): 1250 nM | IC50 (HepG2 2.2.15 cells; HepG2 2.2.15, read-out: IC50 values of sorafenib on HCC cells, HepG2 2.2.15 cells, siDHFR): 13 nM | IC50 (HepG2 cells; HepG2, read-out: IC50 values of sorafenib on HCC cells, HepG2 cells, control): 1160 nM | IC50 (HepG2 cells; HepG2, read-out: IC50 values of sorafenib on HCC cells, HepG2 cells, siDHFR): 37 nM
SMILES: CNC(=O)c1cc(Oc2ccc(NC(=O)Nc3ccc(Cl)c(C(F)(F)F)c3)cc2)ccn1 [Sorafenib, sorafenib]
antitumour activity, subcutaneous tumours (MHCC97-H cells [2]; sorafenib 0.2 mg/kg (low dose) oral gavage, alone): weak subcutaneous tumourigenic inhibitory activity and weak | IC50 (LMC-3 cells; read-out: IC50 values of sorafenib on HCC cells, LMC-3 cells, control): 910 nM | IC50 (LMC-3 cells; read-out: IC50 values of sorafenib on HCC cells, LMC-3 cells, siDHFR): 25 nM | IC50 (MHCC97-H cells [4]; read-out: IC50 value of sorafenib in MHCC97-H cells, Control siRNA): 1110 nM | IC50 (MHCC97-H cells [4]; read-out: IC50 values of Sorafenib on MHCC97-H cells, Control group): 1020 nM | IC50 (MHCC97-H cells [4]; read-out: IC50 values of Sorafenib on MHCC97-H cells, DHFR + miRNA-34a): 250 nM | IC50 (MHCC97-H cells [4]; read-out: IC50 values of Sorafenib on MHCC97-H cells, DHFR overexpression): 5380 nM | IC50 (MHCC97-H cells [4]; read-out: IC50 values of Sorafenib on MHCC97-H cells, siDHFR + NICD): 5670 nM
